# Screening results: PubChem BioAssay, The Scripps Research Institute Molecular Screening Center
# CHO parental Ca = counter-screen: ATP calcium response change in parental CHO cells; inhibition, % at 5.6 µM; parental CHO-K1, ATP-induced calcium, Fluo-8 fluorescence; AID 463079; 330,000 compounds, 0.63% hits;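 active = inhibition above that plate's mean sample inhibition plus 3 SD, cut at about 26% in these data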
#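 Test system: untransfected parental CHO cell line; also added: ATP stimulus; dosing: 5.6 µM, single dose; signal: calcium-sensitive Fluo-8 fluorescence; measure: percent inhibition of ATP-evoked calcium rise, normalized to controls; benchmarks: low control ATP plus DMSO, high control DMSO only; replication: one well per compound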
# OX1R antag-1 = human HCRTR1 antagonism; O43613; CHO/OX1R cells, Fluo-8 calcium fluorescence, orexin A; inhibition, % at 5 µM; 330,000 compounds, 0.43% hits; AID 434989;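 active = inhibition above its plate's threshold, mean inhibition of all tested compounds on the plate plus 3 SD, cut at about 37% in these data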
# OX1R antag-2 = OX1R (human) antagonism. OX1R-expressing cells, FRET antagonist read-out. inhibition, % at 6.6 µM. 330,000 compounds, 1.8% hits; in the data active = inhibition mostly above about 38%, no sharp cut-off; inactive = mostly below about 40%
# GPR7 antag = blocks human GPR7 receptor signaling; 290,000 compounds, 1.1% hits; P48145; inhibition, % at 4.4 µM; GPR7-expressing cells, fluorescence antagonist assay; in the data active = inhibition above about 16%, passing the limit was not always enough;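 also: cells stimulated with the agonist NPW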
# GalR3 antag = blocks the human galanin receptor 3 | HEK293 GalR3-CNG cAMP membrane potential fluorescence; galR3 body fused to GalR1 C-terminus | AID 651719 | 360,000 compounds, 0.44% hits | inhibition, % at 3 µM;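 active = inhibition above the screen-wide average plus 3 SD, cut at about 13% in these data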;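 also: forskolin and galanin both at EC90 stimulate the cells; cAMP rise reported by CNG channel membrane potential dye signal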
# Target sequence (O60755 1-299 limits assumed): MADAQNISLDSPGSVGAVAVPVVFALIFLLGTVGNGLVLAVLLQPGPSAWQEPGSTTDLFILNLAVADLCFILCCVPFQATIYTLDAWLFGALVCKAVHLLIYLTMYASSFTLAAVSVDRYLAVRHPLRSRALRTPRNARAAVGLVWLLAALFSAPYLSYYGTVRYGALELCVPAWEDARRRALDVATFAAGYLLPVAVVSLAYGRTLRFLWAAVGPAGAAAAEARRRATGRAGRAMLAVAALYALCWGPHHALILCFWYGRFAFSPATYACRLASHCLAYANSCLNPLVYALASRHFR
# OX1R Fluo8 conf = confirmation of human orexin 1 receptor antagonists; inhibition, % at 5 µM; CHO/OX1R cells, orexin A calcium Fluo-8 fluorescence; 1,100 compounds, 38% hits; shares compounds with OX1R antag-1; AID 492963; in the data active = inhibition above about 29%
# CHO Ca counter = signal in parental CHO cells, OX1R antagonist counter-screen; shares compounds with OX1R antag-1; parental CHO-K1, ATP-induced calcium, Fluo-8 fluorescence; AID 492965; inhibition, % at 5.6 µM; 1,100 compounds, 9.3% hits;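 active = inhibition above a per-plate limit, the mean inhibition of that plate's test compounds plus 3 SD, cut at about 25% in these data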
# Hits are given with their value; . = inactive; / = no result given. Sampled rows, rich in hits. Any-hit rate of the full collection: about 3.1%.
SMILES,CHO parental Ca,OX1R antag-1,OX1R antag-2,GPR7 antag,GalR3 antag,OX1R Fluo8 conf,CHO Ca counter
CNc1snc(C)c1C(=O)OCC(=O)c1ccc(Cl)cc1,.,.,.,/,.,.,45
C=C(C)COc1ccc(-c2[nH]ncc2Oc2ccccc2OC)c(O)c1,.,.,.,.,.,/,/
CC(C(=O)Nc1ccccc1)c1ccc(-c2ccccc2)c(F)c1 (configuration not stated),.,40,.,.,/,.,.
CCCCn1c(=O)[nH]c2nc3cc(N)ccc3nc2c1=O,.,61,.,.,.,35,29
Cc1ccccc1S(=O)(=O)N1C(c2ccc(Cl)c(Cl)c2)CC=C(C(=O)O)C1c1cccc(Br)c1 (configuration not stated),/,/,/,/,.,/,/
CCCn1c2ccccc2c2nc3ccccc3nc21,.,.,.,.,.,.,.
CCC(=O)N[C@@H]1CC[C@@H](CCNC(=O)Nc2ccc(F)cc2)O[C@@H]1CO,/,/,/,/,.,/,/
CCn1c2ccc(F)cc2c2nc3ccccc3nc21,.,.,.,.,.,.,.
Cc1cnc(NC(=O)c2cccs2)s1,.,.,.,.,.,/,/
Cc1nn(-c2ccccc2)c2nc(N)c(C#N)c(-c3ccc(O)c(O)c3)c12,.,.,.,.,.,34,.
O=C(OCc1cccc([N+](=O)[O-])c1)c1cc2ccccc2oc1=O,.,.,.,.,.,.,.
CCN(CC)C(=O)C1c2ccccc2Oc2ccccc21,.,.,.,.,.,.,.
CCCNC(=O)c1cc(C2CCCN(C(=O)c3ccc4ccccc4c3)C2)on1 (configuration not stated),/,/,/,/,.,/,/
CCCC(=O)Nc1ccc(Sc2ccc([N+](=O)[O-])cc2)cc1,.,.,.,.,.,.,.
COc1cccc(C(c2nnnn2C2CCCCC2)N2CCN(C/C=C/c3ccccc3)CC2)c1OC (configuration not stated),/,/,/,/,.,/,/
O=C1N[C@@H](c2ccccc2)COC(=O)[C@@H](Cc2ccc(F)cc2)C/C=C\C[C@@H]1CC(=O)N(CCO)Cc1ccccc1,.,.,.,/,.,63,.
O=C(Nc1ccc(S(=O)(=O)N2CCc3ccccc32)cc1)c1ccc2c(c1)OCO2,.,.,.,.,.,.,.
Cc1ccc(Cc2c(-c3ccc(C#N)cc3)nc3c(C)cc(Br)cn23)cc1,/,/,/,/,.,/,/
O=C(c1ccc([N+](=O)[O-])cc1[N+](=O)[O-])N1CCc2ccccc21,.,.,.,.,.,/,/
Cc1cccc(NS(=O)(=O)c2cc3c4c(c2)C(C)C(=O)N4CCC3)c1 (configuration not stated),.,.,.,.,.,.,.
COc1ccc(C(=O)NNC(=S)NC(=O)c2ccco2)cc1,.,.,.,.,.,.,.
CCN(c1ccc(OC)cc1)S(=O)(=O)c1cc(-c2cc(C)no2)ccc1C(C)C,.,.,.,.,.,.,.
Cc1cc(C)c(NC(=O)CN(C)CC(=O)Nc2cccc(S(=O)(=O)N(C)c3ccccc3)c2)c(C)c1,.,37.0,.,/,.,.,.
C=CCN(CC=C)C(=O)C1c2ccccc2Oc2ccccc21,/,/,/,/,.,/,/
O=C(CCCOc1ccccc1)Nc1cccc([N+](=O)[O-])c1,.,.,.,.,.,.,.
COc1ccc2[nH]c(C(=O)O)c(CCN3C(=O)c4cccc([N+](=O)[O-])c4C3=O)c2c1,.,103.1,.,.,.,.,.
CN1C(=O)C(O)(CC(=O)/C=C/c2ccco2)c2ccccc21 (configuration not stated),.,.,.,.,.,/,/
O=C(Nc1ccccc1)c1ccc2c(c1)CCN2S(=O)(=O)c1ccccc1,.,.,.,.,.,/,/
COC(=O)C1=C(C)N(Cc2ccccc2C(F)(F)F)C(=NCc2ccccc2)NC1c1ccc(F)cc1 (configuration not stated),/,/,/,/,.,/,/
O=C(O)C(Cc1ccccc1)N1C(=O)C2C3CCC(C3)C2C1=O (configuration not stated),/,/,/,/,.,/,/
